In ChEMBL document CHEMBL4038281, “Competitive protein tyrosine phosphatase 1B (PTP1B) inhibitors, prenylated caged xanthones from Garcinia hanburyi and their inhibitory mechanism” (Bioorg Med Chem, 2017):

Columns and labels:
[1] = target: T1, Tyrosine-protein phosphatase non-receptor type 1 (Homo sapiens, UniProt P18031); assay: Inhibition of recombinant human PTP1B (1 to 322 residues) expressed in Escherichia coli using pNPP as substrate by Dixon plot analysis
T1 sequence (P18031 whole entry): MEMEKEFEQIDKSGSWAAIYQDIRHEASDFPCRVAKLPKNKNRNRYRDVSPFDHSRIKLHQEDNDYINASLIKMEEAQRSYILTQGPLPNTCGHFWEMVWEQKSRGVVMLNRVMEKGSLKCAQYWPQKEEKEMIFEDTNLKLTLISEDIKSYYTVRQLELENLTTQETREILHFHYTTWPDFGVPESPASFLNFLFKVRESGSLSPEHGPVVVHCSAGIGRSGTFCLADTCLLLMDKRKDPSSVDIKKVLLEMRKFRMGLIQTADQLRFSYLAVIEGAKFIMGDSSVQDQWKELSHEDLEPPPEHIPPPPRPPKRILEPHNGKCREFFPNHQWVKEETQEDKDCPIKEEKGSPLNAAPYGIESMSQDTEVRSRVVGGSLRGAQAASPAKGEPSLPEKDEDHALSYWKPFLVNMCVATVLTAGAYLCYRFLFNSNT
Method in brief: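 Initial velocity with pNPP was recorded over a range of inhibitor concentrations in 25 mM Tris-HCl (pH 7.5) buffer with EDTA, b-mercaptoethanol and DTT at 37 °C, read at 405 nm. Data were fitted by nonlinear regression, and inhibition constants were taken from Dixon plots.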

[2] = target: T1, Tyrosine-protein phosphatase non-receptor type 1; assay: Inhibition of recombinant human PTP1B (1 to 322 residues) expressed in Escherichia coli using pNPP as substrate incubated for 10 mins measured for 30 mins by spectrometric analysis
Method in brief: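 Enzyme (1 mg/mL stock) was mixed with sample in DMSO and 4 mM pNPP stock in 25 mM Tris-HCl pH 7.5, 1 mM EDTA, 2 mM b-mercaptoethanol and 1 mM DTT.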

[3] = target: T1, Tyrosine-protein phosphatase non-receptor type 1; assay: Inhibition of recombinant human PTP1B (1 to 322 residues) expressed in Escherichia coli using pNPP as substrate preincubated for 60 mins followed by substrate addition measured at 30 secs interval for 10 mins by UV-spectrophotmetric method; conditions: read-out: Ki(app)
Method in brief: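 Activity was read continuously by UV spectrophotometry for 10 min, giving progress curves of 20 points at 30 s intervals. Fixed substrate and several inhibitor levels were used, and any lag was excluded. vi, vs and Kobs were obtained by fitting the progress curves.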

| SMILES | Ki [1] [µM] | IC50 [2] [µM] | Ki [3] [µM] |
| --- | --- | --- | --- |
| CO[C@@H]1C2C(=O)c3c(O)c(C/C=C(\C)CCC=C(C)C)c(O)c(CC=C(C)C)c3O[C@@]23[C@H]2C[C@@H]1C(=O)[C@]3(C/C=C(/C)C(=O)O)OC2(C)C (stereo partly specified) | 0.39 | 0.93 |  |
| CO[C@@H]1C2C(=O)c3c(O)c4c(c(CC=C(C)C)c3O[C@@]23[C@H]2C[C@@H]1C(=O)[C@]3(C/C=C(/C)C(=O)O)OC2(C)C)O[C@](C)(CCC=C(C)C)C=C4 (stereo partly specified) | 0.3 | 0.74 |  |
| CC(C)=CCC/C(C)=C/Cc1c(O)c(CC=C(C)C)c2c(c1O)C(=O)C1=C[C@@H]3C[C@H]4C(C)(C)O[C@@](C/C=C(/C)C(=O)O)(C3=O)[C@@]14O2 [GAMBOGENIC ACID] | 1.21 | 3.47 |  |
| CC(C)=CCc1c2c(c(O)c3c1O[C@]14C(=C[C@@H]5C[C@H]1C(C)(C)O[C@@]4(/C=C(/C)CO)C5=O)C3=O)C=CC(C)(C)O2 | 29.3 | 70.2 |  |
| CO[C@@H]1C2C(=O)c3c(O)c4c(c(CC=C(C)C)c3O[C@@]23[C@H]2C[C@@H]1C(=O)[C@]3(C/C=C(/C)C(=O)O)OC2(C)C)OC(C)(C)C=C4 (stereo partly specified) | 1.75 | 4.44 |  |
| CC(C)=CCC[C@]1(C)C=Cc2c(O)c3c(c(CC=C(C)C)c2O1)O[C@]12C(=C[C@@H]4C[C@H]1C(C)(C)O[C@@]2(C/C=C(/C)C(=O)O)C4=O)C3=O [GAMBOGIC ACID] | 0.19 | 0.47 | 0.499 |
| CC(C)=CCc1c2c(c(O)c3c1O[C@]14C(=C[C@@H]5C[C@H]1C(C)(C)O[C@@]4(CC=C(C)C)C5=O)C3=O)C=CC(C)(C)O2 |  | > 200 |  |
| COC1=C2C(=O)c3c(O)c4c(c(CC=C(C)C)c3O[C@@]23[C@H]2C[C@@H]1C(=O)[C@]3(CC=C(C)C)OC2(C)C)O[C@](C)(CCC=C(C)C)C=C4 | 4.38 | 12.8 |  |
